According to ChEMBL document CHEMBL1156597, “Structure-activity relationship of kahalalide F synthetic analogues” (J Med Chem, 2008):

Columns and labels:
[1] = Cytotoxicity against human IGROV cells after 48 hrs by SRB assay; format: functional; settings: for CC50: read-out: LC50 (the source's name)
Method in brief: (§1)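 Cells grown in RPMI 1640 with 10% FBS and penicillin/streptomycin at 37 °C and 5% CO₂, trypsinized, then seeded at 5 × 10³/well. After 18 h drug-free attachment, samples in DMSO/EtOH/PBS (0.5:0.5:99) were added for 48 h continuous exposure. Cells were fixed with cold TCA (1 h, 4 °C) and stained with SRB (10 min). Tris-solubilized stain read at 490 nm. Triplicate wells, mean ± SD; GI₅₀ derived.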

PANC-1 = assay: Cytotoxicity against human PANC1 cells after 48 hrs by SRB assay; format: functional; settings: PANC-1, 48 h; for CC50: read-out: LC50 (the source's name); method in brief: as §1
SK-MEL-28 = assay: Cytotoxicity against human SK-MEL-28 cells after 48 hrs by SRB assay; format: functional, cell-based; settings: Homo sapiens, SK-MEL-28, 48 h; for GI50: read-out: GI50; for CC50: read-out: LC50 (the source's name); method in brief: as §1
LoVo [2] = assay: Cytotoxicity against human LoVo cells after 48 hrs by SRB assay; format: functional; settings: for CC50: read-out: LC50 (the source's name)
LoVo [3] = assay: Cytotoxicity against human doxorubicin resistant LoVo cells after 48 hrs by SRB assay; format: functional; settings: for CC50: read-out: LC50 (the source's name); method in brief: as §1
K562 = assay: Cytotoxicity against human K562 cells after 48 hrs by SRB assay; format: functional; settings: K562, 48 h; for CC50: read-out: LC50 (the source's name); method in brief: as §1
[4] = Cytotoxicity against human IGROV-ET cells after 48 hrs by SRB assay; format: functional; settings: for CC50: read-out: LC50 (the source's name); method in brief: as §1
DU-145 = assay: Cytotoxicity against human DU145 cells after 48 hrs by SRB assay; format: functional, cell-based; settings: Homo sapiens, DU-145, 48 h; for CC50: read-out: LC50 (the source's name); method in brief: as §1
[5] = Cytotoxicity against human HeLa-APL cells after 48 hrs by SRB assay; format: functional; method in brief: as §1
A549 = assay: Cytotoxicity against human A549 cells after 48 hrs by SRB assay; format: functional, cell-based; settings: Homo sapiens, A549, 48 h; for GI50: read-out: GI50; method in brief: as §1
HeLa = assay: Cytotoxicity against human HeLa cells after 48 hrs by SRB assay; format: functional; settings: read-out: LC50 (the source's name); method in brief: as §1
HT-29 = assay: Cytotoxicity against human HT29 cells after 48 hrs by SRB assay; format: functional, cell-based; settings: Homo sapiens, HT-29, 48 h; for CC50: read-out: LC50 (the source's name); method in brief: as §1
LNCaP = assay: Cytotoxicity against human LNcaP cells after 48 hrs by SRB assay; format: functional; settings: for CC50: read-out: LC50 (the source's name); method in brief: as §1

| SMILES | CC50 [1] [nM] | CC50 (PANC-1) [nM] | CC50 (SK-MEL-28) [nM] | GI50 (LoVo [2]) [nM] | TGI (LoVo [2]) [nM] | CC50 (LoVo [2]) [nM] | CC50 (LoVo [3]) [nM] | CC50 (K562) [nM] | GI50 [4] [nM] | GI50 ([4]; read-out: GI50) [nM] | CC50 [4] [nM] | GI50 (DU-145; read-out: GI50) [nM] | CC50 (DU-145) [nM] | LC50 (A549) [nM] | CC50 (HT-29) [nM] | CC50 (LNCaP) [nM] | GI50 (PANC-1) [nM] | TGI (PANC-1) [nM] | GI50 (LNCaP) [nM] | TGI (LNCaP) [nM] | further results |
| --- | --- | --- | --- | --- | --- | --- | --- | --- | --- | --- | --- | --- | --- | --- | --- | --- | --- | --- | --- | --- | --- |
| C/C=C1\NC(=O)[C@H](Cc2ccccc2)NC(=O)[C@@H](C(C)C)NC(=O)[C@@H]([C@H](C)CC)NC(=O)[C@H](NC(=O)[C@H](NC(=O)[C@H](CCCN)NC(=O)[C@H]2Cc3ccccc3CN2C(=O)[C@H](NC(=O)[C@@H](NC(=O)[C@@H](NC(=O)[C@H](NC(=O)CC[C@@H](C)CC)C(C)C)[C@@H](C)O)C(C)C)C(C)C)[C@H](C)CC)[C@H](C)OC(=O)[C@H](C(C)C)NC1=O | 464 | 1950 | 1560 | 2620 | 2540 | 685 | 1740 | 2100 | 779 | 1060 | 527 | 2390 | 1370 | 6500 | 426 | 1510 |  |  |  |  | GI50 [1]: 806 nM; GI50 ([1]; read-out: GI50): 1520 nM; TGI (SK-MEL-28): 3110 nM; GI50 (SK-MEL-28): 3630 nM; GI50 (LoVo [3]): 2290 nM; TGI (LoVo [3]): 2490 nM; TGI (DU-145): 2280 nM; LC50 (concentration giving 50% net cell kill) [5]: 947 nM; TGI (A549): 1540 nM; GI50 (A549): 1430 nM; CC50 (HeLa): 1050 nM |
| C/C=C1\NC(=O)[C@H](Cc2ccccc2)NC(=O)[C@@H](C(C)C)NC(=O)[C@@H]([C@H](C)CC)NC(=O)[C@H](NC(=O)[C@H](NC(=O)[C@H](CCCN)NC(=O)[C@@H]2CC[C@H](c3ccccc3)N2C(=O)[C@H](NC(=O)[C@@H](NC(=O)[C@@H](NC(=O)[C@H](NC(=O)CC[C@@H](C)CC)C(C)C)[C@@H](C)O)C(C)C)C(C)C)[C@H](C)CC)[C@H](C)OC(=O)[C@H](C(C)C)NC1=O | 499 | 1940 | 1540 | 7330 | 6170 | 756 | 1780 | 2080 |  |  | 5220 |  | 1360 | 6440 | 643 | 1550 |  |  |  |  | LC50 (concentration giving 50% net cell kill) [5]: 938 nM; CC50 (HeLa): 1040 nM |
| C/C=C1\NC(=O)[C@H](Cc2ccccc2)NC(=O)[C@@H](C(C)C)NC(=O)[C@@H]([C@H](C)CC)NC(=O)[C@H](NC(=O)[C@H](NC(=O)[C@H](CCCN)NC(=O)[C@@H]2CCCN2C(=O)[C@H](NC(=O)[C@@H](NC(=O)[C@@H](NC(=O)[C@H](NC(=O)CC[C@@H](C)CC)C(C)C)[C@@H](C)O)C(C)C)C(C)C)[C@H](C)CC)[C@H](C)OC(=O)[C@H](C(C)C)NC1=O | 525 | 2040 | 1620 |  |  | 794 | 1870 | 2180 |  |  | 549 |  | 1430 | 6780 | 6760 | 1630 |  |  |  |  | LC50 (concentration giving 50% net cell kill) [5]: 986 nM; CC50 (HeLa): 1090 nM |
| C/C=C1\NC(=O)[C@H](Cc2ccccc2)NC(=O)[C@@H](C(C)C)NC(=O)[C@@H]([C@H](C)CC)NC(=O)[C@H](NC(=O)[C@H](NC(=O)[C@H](CCCN)NC(=O)[C@H]2CCCN2C(=O)[C@H](NC(=O)[C@@H](NC(=O)[C@@H](NC(=O)[C@@H](NC(=O)CCCC(C)C)C(C)C)[C@@H](C)O)C(C)C)C(C)C)[C@H](C)CC)[C@H](C)OC(=O)[C@H](C(C)C)NC1=O | 668 | 1590 | 1060 | 1300 | 3250 | 2090 | 2880 | 153 | 529 | 2890 | 527 | 549 | 842 | 1040 | 501 | 967 | 1510 | 1560 | 853 | 911 | TGI (SK-MEL-28): 1030 nM; GI50 (SK-MEL-28): 1000 nM; GI50 (LoVo [3]): 1760 nM; TGI (LoVo [3]): 2250 nM; GI50 (DU-145): 771 nM; GI50 [5]: 1040 nM; LC50 (concentration giving 50% net cell kill) [5]: 969 nM; TGI [5]: 1510 nM; TGI (A549): 1180 nM; GI50 (A549): 1330 nM; CC50 (HeLa): 1020 nM; GI50 (HT-29): 635 nM; TGI (HT-29): 728 nM |
| C/C=C1\NC(=O)[C@H](Cc2ccccc2)NC(=O)[C@@H](C(C)C)NC(=O)[C@@H]([C@H](C)CC)NC(=O)[C@H](NC(=O)[C@H](NC(=O)[C@H](CCCN)NC(=O)[C@H]2CCCN2C(=O)[C@H](NC(=O)[C@@H](NC(=O)[C@@H](NC(=O)[C@H](NC(=O)CCCCC(C)(F)F)C(C)C)[C@@H](C)O)C(C)C)C(C)C)[C@H](C)CC)[C@H](C)OC(=O)[C@H](C(C)C)NC1=O | 2460 | 1690 | 1300 | 442 | 397 | 444 | 50700 | 2060 | 751 | 987 | 571 | 4520 | 5480 | 1440 | 3190 | 3730 | 2040 | 1850 | 1840 | 2870 | TGI [1]: 1540 nM; GI50 ([1]; read-out: GI50): 1330 nM; GI50 (K562): 2960 nM; TGI (K562): 2460 nM; TGI (DU-145): 3920 nM; TGI (A549): 2320 nM; GI50 (A549): 2030 nM; GI50 (HT-29): 1960 nM; TGI (HT-29): 2510 nM |
| C/C=C1\NC(=O)[C@H](Cc2ccccc2)NC(=O)[C@@H](C(C)C)NC(=O)[C@@H]([C@H](C)CC)NC(=O)[C@H](NC(=O)[C@H](NC(=O)[C@H](CCCN)NC(=O)[C@H]2CCCN2C(=O)[C@H](NC(=O)CCCCCCCCCCCCC)C(C)C)[C@H](C)CC)[C@H](C)OC(=O)[C@H](C(C)C)NC1=O | 5330 | 2160 | 1870 |  |  | 3980 | 5370 | 3390 |  |  | 5190 |  | 17900 | 2650 | 6890 | 8020 | 2450 | 2400 | 7210 | 8100 | GI50 (K562): 3000 nM; TGI (K562): 3470 nM |
| C/C=C1\NC(=O)[C@H](Cc2ccccc2)NC(=O)[C@@H](C(C)C)NC(=O)[C@@H]([C@H](C)CC)NC(=O)[C@H](NC(=O)[C@H](NC(=O)[C@H](CCCN)NC(=O)[C@H]2CCCN2C(=O)[C@H](NC(=O)CCCC(C)C)C(C)C)[C@H](C)CC)[C@H](C)OC(=O)[C@H](C(C)C)NC1=O | 6040 | 2450 | 2500 |  |  | 4320 | 5840 | 3540 |  |  | 6210 |  | 22300 | 2870 | 7470 | 8890 | 2920 | 2660 | 9850 | 9970 | GI50 (K562): 3480 nM; TGI (K562): 3510 nM |
| C/C=C1\NC(=O)[C@H](Cc2ccccc2)NC(=O)[C@@H](C(C)C)NC(=O)[C@@H]([C@H](C)CC)NC(=O)[C@H](NC(=O)[C@H](NC(=O)[C@H](CCCN)NC(=O)[C@H]2CCCN2C(=O)[C@H](NC(=O)[C@@H](NC(=O)[C@@H](NC(=O)[C@H](NC(=O)Cc2ccc(C(F)(F)F)cc2)C(C)C)[C@@H](C)O)C(C)C)C(C)C)[C@H](C)CC)[C@H](C)OC(=O)[C@H](C(C)C)NC1=O | 1890 | 2340 | 1200 | 458 | 492 | 819 | 1240 | 2790 | 675 | 866 | 524 | 5280 | 6240 | 1100 | 2920 | 4400 | 2170 | 2250 | 1630 | 3130 | GI50 [1]: 892 nM; GI50 ([1]; read-out: GI50): 1000 nM; TGI (SK-MEL-28): 15900 nM; GI50 (SK-MEL-28): 2800 nM; GI50 (K562): 2230 nM; TGI (K562): 2520 nM; TGI (DU-145): 5500 nM; TGI (A549): 2150 nM; GI50 (A549): 1840 nM; GI50 (HT-29): 1680 nM; TGI (HT-29): 2300 nM |
